According to ChEMBL document CHEMBL1147868, “Synthesis of novel triazole derivatives as inhibitors of cytochrome P450 14alpha-demethylase (CYP51)” (2007):
Values after ≈ are worked out from the molar mass of the structure shown.

Assays:
Format in all cases: functional
Fonsecaea compacta = experiment: Antifungal activity against Fonsecaea compacta after 7 days by micro-broth dilution method; settings: 168 h
In short: (§1)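 Clinical isolates supplied by a hospital were tested by NCCLS broth microdilution. Compounds were dissolved in DMSO, serially diluted in growth medium, inoculated and incubated at 35 C. Growth was read at 7 days for filamentous fungi. MIC80 was taken as the first well with about 80% less growth than the drug-free well.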

Candida albicans = experiment: Antifungal activity against Candida albicans ATCC Y0109 after 24 hrs by micro-broth dilution method
In short: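 An ATCC standard quality-control strain was included in each run of an NCCLS micro-broth dilution assay. Compounds were dissolved in DMSO, serially diluted in growth medium and incubated at 35 C. Reading was at 24 h, and MIC80 was the first well showing roughly 80% growth reduction versus the drug-free control.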

Cryptococcus neoformans = experiment: Antifungal activity against Cryptococcus neoformans ATCC BLS108 after 72 hrs by micro-broth dilution method
In short: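 This ATCC standard quality-control strain was tested in every assay by NCCLS microdilution. Test agents were dissolved in DMSO and serially diluted in growth medium. Cultures were incubated at 35 C and read at 72 h. MIC80 was the first well with approximately 80% reduced growth relative to the drug-free well.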

Candida tropicalis = experiment: Antifungal activity against Candida tropicalis after 7 days by micro-broth dilution method; settings: 168 h
In short: (§2)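 Micro-broth dilution followed NCCLS methods, using an ATCC standard quality-control strain for C. parapsilosis and a clinical isolate for C. tropicalis. Compounds were dissolved in DMSO, serially diluted in growth medium and incubated at 35 C. MIC80 was the first well with about 80% growth reduction compared with the drug-free well.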

Microsporum = experiment: Antifungal activity against Microsporum gypseum after 7 days by micro-broth dilution method; settings: 168 h; in short: as §1
Aspergillus fumigatus = experiment: Antifungal activity against Aspergillus fumigatus after 7 days by micro-broth dilution method; settings: 168 h; in short: as §1
Trichophyton rubrum = experiment: Antifungal activity against Trichophyton rubrum after 7 days by microbroth dilution method; settings: 168 h; in short: as §1
Candida parapsilosis = experiment: Antifungal activity against Candida parapsilosis ATCC 0306392 after 7 days by micro-broth dilution method; settings: Lodderomyces parapsilosis, ATCC 0306392, 168 h; in short: as §2

| Compound | MIC80 (Fonsecaea compacta) [µg/mL] | MIC80 (Candida albicans) [µg/mL] | MIC80 (Cryptococcus neoformans) [µg/mL] | MIC80 (Candida tropicalis) [µg/mL] | MIC80 (Microsporum) [µg/mL] | MIC80 (Aspergillus fumigatus) [µg/mL] | MIC80 (Trichophyton rubrum) [µg/mL] | MIC80 (Candida parapsilosis) [µg/mL] |
| --- | --- | --- | --- | --- | --- | --- | --- | --- |
| Cc1ccc(C(=O)Nc2ccc(N3CCN(CC(O)(Cn4cncn4)c4ccc(F)cc4F)CC3)c(F)c2)cc1C (stereo unspecified) | 0.25 (≈ 0.443 µM) | 0.25 (≈ 0.443 µM) | 0.25 (≈ 0.443 µM) | 0.0625 (≈ 0.111 µM) | 0.0152 (≈ 0.0269 µM) | 1 (≈ 1.77 µM) | 0.0625 (≈ 0.111 µM) | 0.0152 (≈ 0.0269 µM) |
| CCC(C)n1ncn(-c2ccc(N3CCN(c4ccc(OCC5COC(Cn6cncn6)(c6ccc(Cl)cc6Cl)O5)cc4)CC3)cc2)c1=O (stereo unspecified) [ITRACONAZOLE] | 0.25 (≈ 0.354 µM) | 1 (≈ 1.42 µM) | 1 (≈ 1.42 µM) | 0.25 (≈ 0.354 µM) | 0.0152 (≈ 0.0215 µM) | 1 (≈ 1.42 µM) | 0.0152 (≈ 0.0215 µM) | 0.25 (≈ 0.354 µM) |
| O=C(Nc1ccc(N2CCN(CC(O)(Cn3cncn3)c3ccc(F)cc3F)CC2)c(F)c1)c1ccc(OC(F)(F)F)cc1 (stereo unspecified) | 0.0625 (≈ 0.101 µM) | 0.0152 (≈ 0.0245 µM) | 0.25 (≈ 0.403 µM) | 0.0625 (≈ 0.101 µM) | 0.0625 (≈ 0.101 µM) | 1 (≈ 1.61 µM) | 0.0625 (≈ 0.101 µM) | 0.0625 (≈ 0.101 µM) |
| COc1ccc(C(=O)Nc2ccc(N3CCN(CC(O)(Cn4cncn4)c4ccc(F)cc4F)CC3)c(F)c2)cc1OC (stereo unspecified) | 0.25 (≈ 0.419 µM) | 0.0625 (≈ 0.105 µM) | 0.25 (≈ 0.419 µM) | 0.0039 (≈ 0.00654 µM) | 0.25 (≈ 0.419 µM) | 1 (≈ 1.68 µM) | 0.25 (≈ 0.419 µM) | 0.0625 (≈ 0.105 µM) |
| C[C@@H]1[C@H](O)[C@@H](C)/C=C/C=C/C=C/C=C/C=C/C=C/C=C/[C@H](O[C@@H]2O[C@H](C)[C@@H](O)[C@H](N)[C@@H]2O)C[C@@H]2O[C@](O)(C[C@@H](O)C[C@@H](O)[C@H](O)CC[C@@H](O)C[C@@H](O)CC(=O)O[C@H]1C)C[C@H](O)[C@H]2C(=O)O [AMPHOTERICIN B] | 16 (≈ 17.3 µM) | 1 (≈ 1.08 µM) | 1 (≈ 1.08 µM) | 0.0625 (≈ 0.0676 µM) | 0.0039 (≈ 0.00422 µM) | 4 (≈ 4.33 µM) | 1 (≈ 1.08 µM) | 0.0152 (≈ 0.0164 µM) |

Next, values leading:

| MIC80 (Fonsecaea compacta) [µg/mL] | MIC80 (Candida albicans) [µg/mL] | MIC80 (Cryptococcus neoformans) [µg/mL] | MIC80 (Candida tropicalis) [µg/mL] | MIC80 (Microsporum) [µg/mL] | MIC80 (Aspergillus fumigatus) [µg/mL] | MIC80 (Trichophyton rubrum) [µg/mL] | MIC80 (Candida parapsilosis) [µg/mL] | Compound |
| --- | --- | --- | --- | --- | --- | --- | --- | --- |
| 0.25 (≈ 0.406 µM) | 0.0625 (≈ 0.102 µM) | 0.25 (≈ 0.406 µM) | 0.0625 (≈ 0.102 µM) | 0.25 (≈ 0.406 µM) | 4 (≈ 6.5 µM) | 0.0625 (≈ 0.102 µM) | 0.0625 (≈ 0.102 µM) | O=C(Nc1ccc(N2CCN(CC(O)(Cn3cncn3)c3ccc(F)cc3F)CC2)c(F)c1)c1cccc(Br)c1 (stereo unspecified) |
| 0.0625 (≈ 0.111 µM) | 0.25 (≈ 0.443 µM) | 0.0625 (≈ 0.111 µM) | 0.0625 (≈ 0.111 µM) | 0.25 (≈ 0.443 µM) | 1 (≈ 1.77 µM) | 0.0625 (≈ 0.111 µM) | 4 (≈ 7.08 µM) | CCc1ccc(C(=O)Nc2ccc(N3CCN(CC(O)(Cn4cncn4)c4ccc(F)cc4F)CC3)c(F)c2)cc1 (stereo unspecified) |
| 0.25 (≈ 0.406 µM) | 0.0625 (≈ 0.102 µM) | 0.0625 (≈ 0.102 µM) | 0.0152 (≈ 0.0247 µM) | 0.0625 (≈ 0.102 µM) | 1 (≈ 1.62 µM) | 0.0039 (≈ 0.00634 µM) | 0.0152 (≈ 0.0247 µM) | O=C(Nc1ccc(N2CCN(CC(O)(Cn3cncn3)c3ccc(F)cc3F)CC2)c(F)c1)c1ccccc1Br (stereo unspecified) |
| 0.25 (≈ 0.466 µM) | 0.0625 (≈ 0.116 µM) | 0.0625 (≈ 0.116 µM) | 0.0039 (≈ 0.00727 µM) | 0.0152 (≈ 0.0283 µM) | 1 (≈ 1.86 µM) | 0.0152 (≈ 0.0283 µM) | 0.0152 (≈ 0.0283 µM) | O=C(Nc1ccc(N2CCN(CC(O)(Cn3cncn3)c3ccc(F)cc3F)CC2)c(F)c1)c1ccccc1 (stereo unspecified) |
| 0.0625 (≈ 0.113 µM) | 0.0152 (≈ 0.0274 µM) | 0.0152 (≈ 0.0274 µM) | 0.0152 (≈ 0.0274 µM) | 0.0625 (≈ 0.113 µM) | 4 (≈ 7.21 µM) | 0.0152 (≈ 0.0274 µM) | < 0.0039 | O=C(Nc1ccc(N2CCN(CC(O)(Cn3cncn3)c3ccc(F)cc3F)CC2)c(F)c1)c1ccccc1F (stereo unspecified) |
| 0.25 (≈ 0.438 µM) | 0.25 (≈ 0.438 µM) | 0.25 (≈ 0.438 µM) | 0.0625 (≈ 0.109 µM) | 0.0625 (≈ 0.109 µM) | 4 (≈ 7.01 µM) | 0.0625 (≈ 0.109 µM) | 0.0152 (≈ 0.0266 µM) | O=C(Nc1ccc(N2CCN(CC(O)(Cn3cncn3)c3ccc(F)cc3F)CC2)c(F)c1)c1cccc(Cl)c1 (stereo unspecified) |
| 0.25 (≈ 0.441 µM) | 0.0625 (≈ 0.11 µM) | 0.0152 (≈ 0.0268 µM) | 0.0152 (≈ 0.0268 µM) | 0.25 (≈ 0.441 µM) | 1 (≈ 1.76 µM) | 0.0152 (≈ 0.0268 µM) | 0.0152 (≈ 0.0268 µM) | COc1cccc(C(=O)Nc2ccc(N3CCN(CC(O)(Cn4cncn4)c4ccc(F)cc4F)CC3)c(F)c2)c1 (stereo unspecified) |
